# Non-standard residues stand in square brackets, D forms with d. Residues, ends and D or L forms follow the SMILES beside them. ξ: configuration not given here. *: point of attachment. Arg(NO2) = N=C(NCCC[C@H](N)C(=O)O)N[N+](=O)[O-]; ξArg(NO2) = N=C(NCCCC(N)C(=O)O)N[N+](=O)[O-]; Cbz = O=C(OCc1ccccc1)*; Boc = CC(C)(C)OC(=O)*; ξK = NCCCCC(N)C(=O)O
# Assays:
# Format in all cases: functional
# Rattus norvegicus [1] = assay: Ability (% reversal in rats) to reverse electroconvulsive shock-induced amnesia in rodents at a dose of 0.010 (mg/kg) administered intramuscularly (im)
# How it was run: (§1)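 Passive avoidance (step-through, lighted vs darkened compartment). […], ECS (20 mA, 1 s) was given transcorneally via saline-soaked electrodes, and maximal hindlimb extension was required. Drug was given im at selected doses 2 h post-training. One hour later, entry latency to the dark side was recorded, with 60 s counted as retention. At least 75% of ECS controls had to be amnesic. Replicates were mostly not run.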
# Rattus norvegicus [2] = assay: Ability (% reversal in rats) to reverse electroconvulsive shock-induced amnesia in rodents at a dose of 0.0010 (mg/kg) (following i.m. administration); how it was run: as §1
# Rattus norvegicus [3] = assay: Ability (% reversal in rats) to reverse electroconvulsive shock-induced amnesia in rodents at a dose of 0.10 (mg/kg) (following intramuscular dosing); how it was run: as §1
# Rattus norvegicus [4] = assay: Compound was tested for its ability (% reversal in rats) to reverse electroconvulsive shock-induced amnesia in rodents at a dose of 100 (mg/kg) administered intramuscularly (im); how it was run: as §1
# Rattus norvegicus [5] = assay: Compound was tested for its ability (% reversal in rats) to reverse electroconvulsive shock-induced amnesia in rodents at a dose of 10 (mg/kg) administered intramuscularly (im); how it was run: as §1
# Rattus norvegicus [6] = assay: Compound was tested for its ability (% reversal in rats) to reverse electroconvulsive shock-induced amnesia in rodents at a dose of 1 (mg/kg) administered intramuscularly (im); how it was run: as §1
# Mus musculus [7] = assay: Ability to reverse electroconvulsive shock-induced amnesia in rodents following 1 ug/kg i.m. administration.; how it was run: as §1
# Mus musculus [8] = assay: Ability to reverse electroconvulsive shock-induced amnesia in rodents following 0.01 mg/kg i.m. administration.; settings: route intramuscular; how it was run: as §1
# Mus musculus [9] = assay: Ability to reverse electroconvulsive shock-induced amnesia in rodents following 0.1 mg/kg i.m. administration.; settings: route intramuscular; how it was run: as §1
# Rattus norvegicus [10] = assay: Compound was tested for its ability (% reversal in rats) to reverse electroconvulsive shock-induced amnesia in rodents at a dose of 0.010 (mg/kg) administered intramuscularly (im).; how it was run: as §1
SMILES,Reversal (Rattus norvegicus [1]) [%],Reversal (Rattus norvegicus [2]) [%],Reversal (Rattus norvegicus [3]) [%],Reversal (Rattus norvegicus [4]) [%],Reversal (Rattus norvegicus [5]) [%],Reversal (Rattus norvegicus [6]) [%],Reversal (Mus musculus [7]) [%],Reversal (Mus musculus [8]) [%],Reversal (Mus musculus [9]) [%],Reversal (Rattus norvegicus [10]) [%]
CC(C)CC(CSCC(=O)O)NC(=O)c1ccccn1 (stereo not given),0,57,14,,,,,,,
NC(=O)CNC(=O)COCC1CCCN1C(=O)OCc1ccccc1 (stereo not given),33,56,20,,,,,,,
Cc1ccc(S(=O)(=O)N2CCCC2CN[C@@H](CC(C)C)C(=O)NCC(N)=O)cc1 (stereo not given in full),0,0,34,87,62,75,,,,
CC(C)CC(OCC1CCCN1C(=O)OCc1ccccc1)C(=O)NCC(=O)O (stereo not given),71,29,43,,,,,,,
O=C(NC(Cc1ccccc1)CN1C(=O)C2CCCN2C(=O)C1Cc1c[nH]cn1)c1ccccc1 (stereo not given),0,0,43,83,30,50,,,,
CC(C)(C)OC(=O)N1CCCC1CN[C@@H](CCCCNC(=O)OCc1ccccc1)C(=O)NCC(N)=O (stereo not given in full),33,16,16,,,,,,,
CC(C)CC(CSCC(N)=O)NCC1CCCN1C(=O)OCc1ccccc1 (stereo not given),25,45,25,,,,,,,
CC(C)CC(OCC1CCCN1C(=O)OCc1ccccc1)C(=O)NCC(N)=O (stereo not given),0,33,0,,,,,,,
CC(C)CC(/C=C/CC(N)=O)NC(=O)C1CCCN1C(=O)OCc1ccccc1 (stereo not given),77,33,44,,,,,,,
O=C(NCCCCC(SCC1CCCN1C(=O)OCc1ccccc1)C(=O)[O-])OCc1ccccc1.[Na+] (stereo not given),12,45,45,,,,,,,
Cc1ccc(S(=O)(=O)N2CCCC2CNC(CC(C)C)C(=O)NCC(=O)O)cc1 (stereo not given),33,33,0,,,,,,,
CC(C)CC1CN(C[C@H](CC(C)C)NC(=O)[C@@H]2CCC(=O)N2)CC(=O)N1 (stereo not given in full),,,,0,0,0,,,,
O=C(NCCCCC(CO)NC(=O)C1CCCN1C(=O)OCc1ccccc1)OCc1ccccc1 (stereo not given),40,50,40,0,20,0,,,,
CC(C)CC(CSCC(=O)O)NC(=O)C1CCCN1C(=O)OCc1ccccc1 (stereo not given),57,57,14,,,,69,77,69,
CC(C)CC(COCC(=O)O)NC(=O)C1CCCN1C(=O)OCc1ccccc1 (stereo not given),0,29,0,,,,,,,
CC(C)C[C@@H](CSCC(=O)O)NCC1CCCN1C(=O)OCc1ccccc1 (stereo not given in full),80,20,60,100,0,60,,,,
O=C(O)COCC1CCCN1C(=O)OCc1ccccc1 (stereo not given),40,40,50,62,62,37,,,,
NC(=O)CNC(=O)[C@H](CCCCNC(=O)OCc1ccccc1)NCC1CCCN1 (stereo not given in full),16,0,33,83,16,16,,,,
Cc1ccc(C(=O)NC(CSCC(=O)O)CC(C)C)s1 (stereo not given),60,60,20,,,,,,,
CCSCCNC(=O)C(CC(C)C)SCC1CCCN1C(=O)OCc1ccccc1 (stereo not given),0,33,0,,,,,,,
CCCNC(=O)C(CC(C)C)SCC1CCCN1C(=O)OCc1ccccc1 (stereo not given),20,60,20,,,,,,,
CC(C)CC(COCC(N)=O)NC(=O)C1CCCN1C(=O)OCc1ccccc1 (stereo not given),57,42,14,,,,,,,

SMILES,Reversal (Rattus norvegicus [1]) [%],Reversal (Rattus norvegicus [2]) [%],Reversal (Rattus norvegicus [3]) [%],Reversal (Rattus norvegicus [4]) [%],Reversal (Rattus norvegicus [5]) [%],Reversal (Rattus norvegicus [6]) [%],Reversal (Mus musculus [7]) [%],Reversal (Mus musculus [8]) [%],Reversal (Mus musculus [9]) [%],Reversal (Rattus norvegicus [10]) [%]
COc1ccc(C(=O)N2CCCC2C(=O)NC(CSCC(=O)O)CC(C)C)cc1 (stereo not given),,40,60,,,,12,50,12,0
NC(=O)CC[C@@H]1NC(=O)[C@H](Cc2ccccc2)NC(=O)[C@H](Cc2ccc(O)cc2)NC(=O)[C@@H](N)CSSC[C@@H](C(=O)N2CCC[C@H]2C(=O)N[C@@H](CCCN=C(N)N)C(=O)NCC(N)=O)NC(=O)[C@H](CC(N)=O)NC1=O,100,0,60,,,,,,,
Cc1ccc(S(=O)(=O)N2CCCC2C(=O)NC(CNCC(=O)O)CC(C)C)cc1 (stereo not given),33,17,17,,,,,,,
O=C(O)CNC(=O)COCC1CCCN1C(=O)OCc1ccccc1 (stereo not given),43,14,57,,,,,,,
NCCCC[C@H](NC(=O)[C@@H]1CCCN1C(=O)[C@@H]1CSSC[C@H](N)C(=O)N[C@@H](Cc2ccc(O)cc2)C(=O)N[C@@H](Cc2ccccc2)C(=O)N[C@@H](CCC(N)=O)C(=O)N[C@@H](CC(N)=O)C(=O)N1)C(=O)NCC(N)=O,,20,56,,,,58,58,67,20
CC(C)(C)OC(=O)N1CCC[C@H]1C(=O)N[C@@H](CCCN=C(N)N)C(=O)NCC(N)=O (Boc-Pro-Arg-Gly-NH2),,,,,,,0,43,71,
CC(C)(C)OC(=O)N1CCC[C@H]1C(=O)N[C@@H](CCCCNC(=O)OCc1ccccc1)C(=O)NCC(N)=O (Boc-Pro-Lys(Cbz)-Gly-NH2),,,,,,,91,63,0,
CC(C)(C)OC(=O)N1CCC[C@H]1C(=O)N[C@@H](CCCCN)C(=O)NCC(N)=O (Boc-Pro-Lys-Gly-NH2),,,,,,,25,17,33,
CC(C)(C)OC(=O)N1CCC[C@H]1C(=O)N[C@@H](CCC/N=C(\N)N[N+](=O)[O-])C(=O)NCC(N)=O (Boc-Pro-[Arg(NO2)]-Gly-NH2),,,,,,,44,20,33,
CC(C)(C)OC(=O)NC(CCC/N=C(\N)N[N+](=O)[O-])C(=O)NCC(N)=O (stereo not given) (Boc-[ξArg(NO2)]-Gly-NH2),,,,,,,33,53,73,
CC(C)(C)OC(=O)NC(CCCCNC(=O)OCc1ccccc1)C(=O)NCC(N)=O (stereo not given) (Boc-[ξK](Cbz)-Gly-NH2),47,33,16,,,,48,53,35,
CC(C)C[C@H](NC(=O)[C@@H]1CCCN1C(=O)OCc1ccccc1)C(=O)NCC(N)=O (Cbz-Pro-Leu-Gly-NH2),,,,,,,93,47,100,
CC(C)(C)OC(=O)NCCCC[C@H](NC(=O)[C@@H]1CCCN1C(=O)OCc1ccccc1)C(=O)NCC(N)=O (Cbz-Pro-Lys(Boc)-Gly-NH2),0,50,0,,,,,,,
COC(=O)CNC(=O)[C@H](CCCCNC(=O)OC(C)(C)C)NC(=O)[C@@H]1CCCN1C(=O)OCc1ccccc1 (Cbz-Pro-Lys(Boc)-Gly-OMe),,,,,,,91,54,0,
NCCCC[C@H](NC(=O)[C@@H]1CCCN1C(=O)OCc1ccccc1)C(=O)NCC(N)=O (Cbz-Pro-Lys-Gly-NH2),,,,,,,9,100,63,
NCCCC[C@H](NC(=O)[C@@H]1CCCN1C(=O)OCc1ccccc1)C(=O)NCC(=O)O (Cbz-Pro-Lys-Gly-OH),,,,,,,100,79,79,
CC(C)(C)OC(=O)NCCCCC(NC(=O)OCc1ccccc1)C(=O)NCC(N)=O (stereo not given) (Cbz-[ξK](Boc)-Gly-NH2),,,,,,,33,25,33,
NC(=O)CNC(=O)[C@@H](N)CCCN=C(N)N (H-Arg-Gly-NH2),,,,,,,51,20,27,
N=C(N)NCCC[C@H](NC(=O)[C@@H]1CCCN1)C(=O)NCC(N)=O (H-Pro-Arg-Gly-NH2),,,,,,,30,0,30,
CC(C)C[C@H](NC(=O)[C@@H]1CCCN1)C(=O)NCC(N)=O (H-Pro-Leu-Gly-NH2),43,14,43,,,,42,33,42,
NCCCC[C@H](NC(=O)[C@@H]1CCCN1)C(=O)NCC(N)=O (H-Pro-Lys-Gly-NH2),78,78,78,,,,100,48,39,
